Source: ChEMBL document CHEMBL1799991, “Discovery of a novel class of 2-aminopyrimidines as CDK1 and CDK2 inhibitors” (Bioorg Med Chem Lett, 2011)

Legend:
[1] = system: HCT-116; test: Cytotoxicity against human HCT116 cells after 48 hrs; format: functional; conditions: HCT-116, 48 h
Procedure, shortened: (§1)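 Exponentially growing cells exposed to test compounds at various concentrations for 48 h, then cell numbers counted; GI50 taken as the concentration giving 50% growth inhibition. Values are means of three experiments.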

[2] = system: EJ; test: Cytotoxicity against human EJ cells after 48 hrs; format: functional; procedure, shortened: as §1
[3] = system: A549; test: Cytotoxicity against human A549 cells after 48 hrs; format: functional; conditions: A549, 48 h; procedure, shortened: as §1
[4] = biological target: Cyclin-dependent kinase 1 (Homo sapiens, UniProt P06493); test: Inhibition of CDK1 in presence of 100 uM ATP
Sequence of Cyclin-dependent kinase 1 (P06493 whole entry): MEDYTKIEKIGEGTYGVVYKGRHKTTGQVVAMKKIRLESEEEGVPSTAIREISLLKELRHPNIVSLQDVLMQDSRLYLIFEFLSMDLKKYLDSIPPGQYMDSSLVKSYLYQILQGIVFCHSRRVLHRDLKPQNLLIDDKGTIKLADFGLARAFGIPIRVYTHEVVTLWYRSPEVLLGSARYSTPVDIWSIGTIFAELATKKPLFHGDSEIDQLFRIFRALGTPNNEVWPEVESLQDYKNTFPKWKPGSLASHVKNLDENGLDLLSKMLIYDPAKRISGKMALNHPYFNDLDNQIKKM

[5] = biological target: Cyclin-dependent kinase 2 (Homo sapiens, UniProt P24941); test: Inhibition of CDK2 in presence of 100 uM ATP

Structure (SMILES)	GI50 [1] [µM]	GI50 [2] [µM]	GI50 [3] [µM]	IC50 [4] [µM]	IC50 [5] [µM]
CC(C)c1cc(-c2cc(N3C[C@H](O)[C@@H](O)C3)ccc2O)nc(N)n1	0.9	1.5	1.8	0.094	–
Nc1nc(NC2CCCC2)cc(-c2cc(N3C[C@H](O)[C@@H](O)C3)ccc2O)n1	3	4.5	7	0.019	0.015
Nc1nccc(-c2cc(N3CCS(=O)(=O)CC3)ccc2O)n1	–	–	–	7.5	3.98
CCCCCCc1cc(-c2cc(N3C[C@H](O)[C@@H](O)C3)ccc2O)nc(N)n1	0.5	0.8	0.7	0.26	0.45
Nc1nc(-c2cc(N3C[C@H](O)[C@@H](O)C3)ccc2O)cc(C2CCCCCC2)n1	0.3	0.7	0.6	0.031	0.09
Nc1nc(-c2cc(N3C[C@H](O)[C@@H](O)C3)ccc2O)cc(C2CCNCC2)n1	> 10	–	–	0.34	0.2
Nc1nc(-c2cc(N3C[C@H](O)[C@@H](O)C3)ccc2O)cc(C2CCCNC2)n1 (stereo partly drawn)	> 10	> 10	> 10	0.22	0.36
Nc1nccc(-c2cc(N3CCC(O)C3)ccc2O)n1 (stereo not drawn)	–	–	–	2.99	2.11
Nc1nccc(-c2cc(N3C[C@H](O)[C@@H](O)C3)ccc2O)n1	2.5	4	5.5	0.015	0.021
CCc1cc(-c2cc(N3C[C@H](O)[C@@H](O)C3)ccc2O)nc(N)n1	1	1.5	3	0.031	0.05
Nc1nc(NC2CCCCC2)cc(-c2cc(N3C[C@H](O)[C@@H](O)C3)ccc2O)n1	0.9	2	1.5	0.02	0.06
CN1CCN(c2cc(-c3cc(N4C[C@H](O)[C@@H](O)C4)ccc3O)nc(N)n2)CC1	> 10	–	–	0.42	0.3
Nc1nc(-c2cc(N3C[C@H](O)[C@@H](O)C3)ccc2O)cc(N2CCOCC2)n1	> 10	–	–	1	0.94
Nc1nc(-c2cc(N3C[C@H](O)[C@@H](O)C3)ccc2O)cc(C2CCCC2)n1	0.4	0.9	2	0.023	0.042
Nc1nccc(-c2cc(N3CCC(=O)CC3)ccc2O)n1	–	–	–	> 10	> 10
Nc1nc(-c2cc(N3C[C@H](O)[C@@H](O)C3)ccc2O)cc(C2CC2)n1	–	–	–	> 10	> 10
CN(C)c1cc(-c2cc(N3C[C@H](O)[C@@H](O)C3)ccc2O)nc(N)n1	> 10	–	–	0.28	0.25
Nc1nc(NCCN2CCOCC2)cc(-c2cc(N3C[C@H](O)[C@@H](O)C3)ccc2O)n1	> 10	–	–	0.79	0.45
Nc1nccc(-c2cc(N3CCOCC3)ccc2O)n1	–	–	–	2.24	0.79
Nc1nccc(-c2cc(N3CCCCC3)ccc2O)n1	–	–	–	> 10	> 10
Nc1nccc(-c2cc(N3CCC(O)CC3)ccc2O)n1	–	–	–	10	3.76
Cc1cc(-c2cc(N3C[C@H](O)[C@@H](O)C3)ccc2O)nc(N)n1	0.4	0.9	2	0.02	0.042
Nc1nc(-c2cc(N3C[C@H](O)[C@@H](O)C3)ccc2O)cc(C2CCCCC2)n1	0.8	1.2	1.2	0.045	0.052
